{"source": "paper PMC7346264", "about": "(ACS Omega, 2020)", "key": {"[1]": {"assay_type": "in vitro ADME, human", "conditions": "whole blood", "outline": "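Validation arm: fresh whole blood in EDTA or BD P100 tubes, equilibrated 30 min at 4 °C. Spiked with four peptides not used in training, 10 nM each (final). Aliquots taken at 0–7.5 h and centrifuged 1800g for 10 min. Plasma deproteinised with acidified acetonitrile, then quantified by UPLC–MS/MS MRM. Decay constant taken from the ln-linear slope. T50/T90 derived assuming first-order kinetics, SEM by error propagation.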"}, "[2]": {"assay_type": "in vitro ADME, human", "conditions": "for original content still present / detected in plasma: after 1 month of storage at −80 °C, P100 plasma; for T90 in days (±SEM) in P100 plasma: 50 nM, T90 extrapolated", "outline": "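Cell-free plasma from BD P100 tubes spiked with the training peptide mix, 50 nM each (final). Aliquots stored at 4, −35 or −80 °C for up to 1 month. Sampled before storage and at 1, 7 and 30 days. Each 50 µL sample was acidified-acetonitrile precipitated, sonicated, boiled and centrifuged, then run by UPLC–MS/MS. Content normalised to baseline. T90 extrapolated from first-order decay fits.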"}, "[3]": {"assay_type": "in vitro ADME, human", "conditions": "time frame of 7.5 h, at both 4 and 21 °C, all tubes", "outline": "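Fresh donor whole blood, in EDTA, EDTA plus protease-inhibitor cocktail (1:100 final), BD P100 or BD P800 tubes, held 30 min at 4, 21 or 37 °C. Then spiked with peptide mix at 10 nM each (final). Sampled at 0, 2.5, 5 and 7.5 h and centrifuged. Plasma acetonitrile/formic acid precipitated and analysed by amide UPLC–ESI(+)–MS/MS MRM. T0-normalised ln areas fitted first-order (λ). T50/T90 reported ±SEM by error propagation, n = 4.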"}, "[4]": {"conditions": "external validation, P100 tube, 4 °C"}, "[5]": {"conditions": "head-to-head comparison, EDTA sampling tube at 4 °C"}, "[6]": {"conditions": "head-to-head comparison, P100 sampling tube at 4 °C"}, "[7]": {"conditions": "storage at 4 °C, n = 4, up to 1 month"}, "[8]": {"conditions": "storage at −35 °C, n = 4, thawed once, up to 1 month"}, "[9]": {"conditions": "storage at −80 °C, n = 4, thawed once, up to 1 month"}}, "note": "“And” between values parts separate entries of the source, which are not always exact repeats. Equal entries are not always repeated. Where two headings read alike, the source gives them in different places. Where no end group is shown, it is not given here.", "data": [{"substance": "ESRVSRIILDFLFQRKK [Q055]", "values": [{"measurement": "T50 [±SEM]", "setting": "[1]; [4]", "result": "1.49 [±0.12] h"}, {"measurement": "T90 [±SEM] (time where 90% of the peptide is still present)", "setting": "[1]; [4]", "result": "0.23 [±0.02] h"}, {"measurement": "decay constant (λ) [±SEM]", "setting": "[1]; [4]", "result": "–0.00776 [±0.00064]"}, {"measurement": "T50 [±SEM]", "setting": "[1]; [5]", "result": "1.35 [±0.33] h"}, {"measurement": "T90 [±SEM]", "setting": "[1]; [5]", "result": "0.21 [±0.05] h"}, {"measurement": "decay constant (λ) [±SEM]", "setting": "[1]; [5]", "result": "–0.00856 [±0.0021]"}, {"measurement": "T50 [±SEM]", "setting": "[1]; [6]", "result": "2.07 [±0.36] ^a h"}, {"measurement": "T90 [±SEM]", "setting": "[1]; [6]", "result": "0.31 [±0.05] ^a h"}, {"measurement": "decay constant (λ) [±SEM]", "setting": "[1]; [6]", "result": "–0.00559 [±0.00098]"}]}, {"substance": "SDLPFEH [Q164, SDLPFEH]", "values": [{"measurement": "original content still present / detected in plasma", "setting": "[2]", "result": "more than 95%"}, {"measurement": "T90 in days (±SEM) in P100 plasma", "setting": "[2]; [7]", "result": "0.95 (±0.23) days"}, {"measurement": "T90 in days (±SEM) in P100 plasma", "setting": "[2]; [8]", "result": "33.8 (±45.91) days"}, {"measurement": "T90 in days (±SEM) in P100 plasma", "setting": "[2]; [9]", "result": "96.3 (±136.01) days"}]}, {"substance": "ESRLPKIRFDFIFPRKK [Q054]", "values": [{"measurement": "T50 [±SEM]", "setting": "[1]; [4]", "result": "1.87 [±0.17] h"}, {"measurement": "T90 [±SEM] (time where 90% of the peptide is still present)", "setting": "[1]; [4]", "result": "0.28 [±0.03] h"}, {"measurement": "decay constant (λ) [±SEM]", "setting": "[1]; [4]", "result": "–0.00619 [±0.00056]"}]}, {"substance": "SIFTLVA [Q184, SIFTLVA]", "values": [{"measurement": "degradation of the peptide in whole blood", "setting": "[3]", "result": "no degradation"}, {"measurement": "original content still present / detected in plasma", "setting": "[2]", "result": "~25", "unit": "%"}, {"measurement": "T90 in days (±SEM) in P100 plasma", "setting": "[2]; [7]", "result": "2.24 (±0.20) days"}, {"measurement": "T90 in days (±SEM) in P100 plasma", "setting": "[2]; [8]", "result": "2.56 (±0.21) days"}, {"measurement": "T90 in days (±SEM) in P100 plasma", "setting": "[2]; [9]", "result": "2.6 days and 2.61 (±0.23) days"}]}, {"substance": "SGSLSTFFRLFNRSFTQALGK [Q176]", "values": [{"measurement": "original content still present / detected in plasma", "setting": "[2]", "result": "more than 95%"}, {"measurement": "T90 in days (±SEM) in P100 plasma", "setting": "[2]; [7]", "result": "0.48 (±0.02) days"}, {"measurement": "T90 in days (±SEM) in P100 plasma", "setting": "[2]; [8]", "result": "16.4 (±6.98) days"}, {"measurement": "T90 in days (±SEM) in P100 plasma", "setting": "[2]; [9]", "result": "46.4 (±64.18) days"}]}, {"substance": "SNLVECVFSLFKKCN [Q076]", "values": [{"measurement": "T90 in days (±SEM) in P100 plasma", "setting": "[2]; [7]", "result": "1.24 (±0.03) days"}, {"measurement": "T90 in days (±SEM) in P100 plasma", "setting": "[2]; [8]", "result": "20.4 (±13.67) days"}, {"measurement": "T90 in days (±SEM) in P100 plasma", "setting": "[2]; [9]", "result": "13.2 (±4.80) days"}]}]}
